From PubChem BioAssay
Results filed as inconclusive are left out. Calls of active or inactive are those of the source.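 The calls were made as follows, unless noted: active = viability increase at or above a cutoff of the median across tested compounds plus 3 SD (cut at about 8.5% in these data, passing the limit was not always enough); inconclusive = some gains above the cutoff, reason not given; inactive = the rest.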

Tests used:
[1] = OD615 S. cerevisiae growth inhibition, permissive medium, pilot counter-assay, permissive growth control for S. cerevisiae lifespan shortening project (AID 705;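 active = growth inhibition above 25% in both replicates, a cutoff set 3 SD above the mean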); settings: OD615, 24 h, at 10 µM, hits give high values
In short: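 System – S. cerevisiae with engineered DeaD lifespan system · Buffer or medium – SC raffinose/galactose permissive medium · Schedule – cells pre-grown 4 h, then 24 h compound exposure, 30 °C humidified · Technique – culture turbidity as optical density at 615 nm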

[2] = Restrictive medium S. cerevisiae growth inhibition, OD615, pilot screen of yeast lifespan reduction project, restrictive growth control (AID 706;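 active = growth inhibition above a set limit, 3 SD over mean compound inhibition, in both replicates, cut at about 43% in these data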;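 also: modified DeaD lifespan yeast strain shifted to restrictive glucose medium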); settings: OD615, 48 h, at 10 µM, hits give high values
In short: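 Material: engineered S. cerevisiae DeaD strain / Medium: glucose-based CSMM-D restrictive medium / Compound: single dose of 10 µM compound final, 0.25% DMSO / Timing: 4 h pre-incubation, 48 h exposure at 30 °C / Technique: OD615 absorbance reading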

[3] = viability gain of MRP-1-high H69AR cells under doxorubicin, pilot screen, MRP-1 activator project, CellTiter-Glo, duplicate (AID 807); settings: H69AR viability with doxorubicin, CellTiter-Glo luminescence; at 10 µM; hits give high values;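 also: compound pretreatment 18-22 h then 72 h combined with doxorubicin; 0% = doxorubicin alone and 100% = vehicle without doxorubicin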
[4] = growth suppression of beta-catenin knockout HCT116, pilot screen, human colon tumor cells (AID 823;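 active = cell viability at or below a set limit in both duplicate runs, the limit being the all-compound median minus 4 SD, cut at about 23% in these data, passing the limit was not always enough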;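 also: 0% = wells killed by 20 µM Hyamine and 100% = untreated DMSO cell wells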); settings: CellTiter-Glo, 60 h, at 10 µM, hits give low values
[5] = growth suppression of PTEN-deleted HCT116, pilot screen, cell-based, HCT116 clonal line, CellTiter-Glo (AID 824;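 active = viability at or below 27.92% in each of two runs, the all-compound median minus 4 SD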;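 also: 0% = 20 µM Hyamine control and 100% = vehicle cell control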); settings: 60 h, at 10 µM, hits give low values
[6] = inhibitors of the yeast RAM network, pilot screen, dse1pr::URA3 reporter, 5-FOA selection (AID 869;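 active = inhibition over a set limit, the all-compound mean plus 3 SD, in both replicate runs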;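 also: 0% = DMSO wells with no growth and 100% = 10 µM 1-NA-PP1 with full growth; RAM network block rescues cells from 5-FOA so hits raise OD615 growth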); settings: S. cerevisiae dse1pr::URA3 5-FOA growth, OD615, 2 d; at 10 µM; hits give high values; strain carries analog-sensitive mutant Cbk1 kinase
[7] = RAM signaling pathway blockade in yeast – S. cerevisiae, Pdr1DBD-CYC8 efflux-inhibited sensitized strain, primary screen (AID 1298;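 active = RAM network inhibition above 8.4% in each of two replicates, 3 SD over the compound average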;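 also: 0% = DMSO untreated cells without growth and 100% = 10 µM 1-NA-PP1 full growth; higher means more yeast growth rescued from 5-FOA killing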); settings: S. cerevisiae cbk1-as DSE1-URA3 strain, 5-FOA growth OD615, 2 d; at 50 µM; hits give high values

COc1ccc(-c2nnc3ccc(SCC(=O)N4CCCCC4)nn23)cc1OC
inactive: growth inhibition [1] 3.98% | growth inhibition [2] 18.9% | viability increase [3] -4.61% | viability [4] 98.3% | viability [5] 98.9% | inhibition [6] 0.24% | RAM network inhibition [7] 2.36%

COC(=O)CCc1n[nH]c(=O)[nH]c1=O
inactive: growth inhibition [1] 3.66% | growth inhibition [2] 9.25% | viability increase [3] 0.89% | viability [4] 106% | viability [5] 102% | inhibition [6] 0.54% | RAM network inhibition [7] -0.87%

CS(=O)(=O)Nc1cccc2cccnc12
inactive: growth inhibition [1] 5.63% | growth inhibition [2] -1.19% | viability increase [3] -4.19% | viability [4] 50.4% | viability [5] 56.7% | inhibition [6] 2.3% | RAM network inhibition [7] 0.27%

CCC(Sc1nc(=O)cc(N)n1CCc1ccccc1)C(=O)Nc1cc(C)on1 (stereo not drawn)
inactive: growth inhibition [1] -3.68% | growth inhibition [2] -7.75% | viability increase [3] -1.78% | viability [4] 104% | viability [5] 95.7% | inhibition [6] 1.33% | RAM network inhibition [7] 6.71%

CCCn1cnc2cc(NCc3ccccn3)ccc21
inactive: growth inhibition [1] -5.07% | growth inhibition [2] 8.03% | viability increase [3] -2.58% | viability [4] 98.5% | viability [5] 100% | inhibition [6] 2.06% | RAM network inhibition [7] -2.3%

CCOc1ccc(N(CC(=O)NCc2ccccc2)S(=O)(=O)c2c(C)noc2C)cc1
inactive: growth inhibition [1] -21.6% | growth inhibition [2] -21.6% | viability increase [3] -0.68% | viability [4] 101% | viability [5] 95.1% | inhibition [6] 4.04% | RAM network inhibition [7] 3.95%

O=C(O)Cc1ccc(NC(=O)C2CC=CCC2C(=O)O)cc1 (stereo not drawn)
inactive: growth inhibition [1] -7.36% | growth inhibition [2] 1.55% | viability increase [3] 1.02% | viability [4] 102% | viability [5] 104% | inhibition [6] 3.26% | RAM network inhibition [7] 8.93%

O=C(Nc1scc(-c2cccs2)c1C(=O)O)c1cccs1
inactive: growth inhibition [1] -11.8% | growth inhibition [2] -9.07% | viability increase [3] 3.64% | viability [4] 103% | viability [5] 105% | inhibition [6] 1.41% | RAM network inhibition [7] 0.42%

Cc1onc(-c2ccccc2Cl)c1C(=O)Nc1ccccc1C(N)=O
inactive: growth inhibition [1] -9.31% | growth inhibition [2] -29.5% | viability increase [3] -3.08% | viability [4] 90.2% | viability [5] 85.5% | inhibition [6] 0.895% | RAM network inhibition [7] 0.67%

COCCCN(C(=O)Nc1ccccc1)C(C)c1ccncc1 (stereo not drawn)
inactive: growth inhibition [1] 2.64% | growth inhibition [2] -0.975% | viability increase [3] -1.88% | viability [4] 101% | viability [5] 94.3% | inhibition [6] 1.18% | RAM network inhibition [7] 3.28%

O=C(Nc1ccc2c(c1)OCO2)c1ccncc1
inactive: growth inhibition [1] -10.6% | growth inhibition [2] 0.215% | viability increase [3] -0.85% | viability [4] 87.9% | viability [5] 90.1% | inhibition [6] 0.205% | RAM network inhibition [7] 3.42%

COc1cccc(N(CC(=O)Nc2cccc(F)c2)S(C)(=O)=O)c1
inactive: growth inhibition [1] -5.09% | growth inhibition [2] -12.3% | viability increase [3] -1.38% | viability [4] 91.1% | viability [5] 97.5% | inhibition [6] 0.965% | RAM network inhibition [7] 3.51%

CCN(CCN(C)C)C(=O)Cn1ncc2c1-c1cc(C)ccc1OC2
inactive: growth inhibition [1] -11% | growth inhibition [2] -0.185% | viability increase [3] -0.91% | viability [4] 94.8% | viability [5] 102% | inhibition [6] 2.43% | RAM network inhibition [7] 2.3%

CN1C(=O)NC(c2ccccc2)C2=C1CN(Cc1ccco1)C2=O (stereo not drawn)
inactive: growth inhibition [1] -6.95% | growth inhibition [2] -14.4% | viability increase [3] -2.48% | viability [4] 90.4% | viability [5] 89.7% | inhibition [6] 1.47% | RAM network inhibition [7] 3%

O=C(CN1CCN(Cc2ccccc2Cl)C1=O)NCC1CCCO1 (stereo not drawn)
inactive: growth inhibition [1] 4.72% | growth inhibition [2] -0.62% | viability increase [3] -2.68% | viability [4] 97.2% | viability [5] 95.5% | inhibition [6] 0.35% | RAM network inhibition [7] 1.49%

c1ccc(-n2cnnc2SCc2cn3ccccc3n2)cc1
inactive: growth inhibition [1] 5.34% | growth inhibition [2] 20.6% | viability increase [3] -4.4% | viability [4] 101% | viability [5] 95.6% | inhibition [6] 1.19% | RAM network inhibition [7] 7.66%

COc1ccccc1N1CCN(c2cc(C)nc3nc(C)nn23)CC1
inactive: growth inhibition [1] -9.41% | growth inhibition [2] -13.6% | viability increase [3] -4.75% | viability [4] 85.7% | viability [5] 83.6% | inhibition [6] 2.03% | RAM network inhibition [7] -0.21%

COc1ccc(Cl)cc1NC(=O)C1CCCO1 (stereo not drawn)
inactive: growth inhibition [1] 0.985% | growth inhibition [2] -9.53% | viability increase [3] -2.12% | viability [4] 98.9% | viability [5] 94.7% | inhibition [6] 1.42% | RAM network inhibition [7] 2.75%

COC(=O)c1ccc(C2c3c(oc4ccccc4c3=O)C(=O)N2CCCN2CCOCC2)cc1 (stereo not drawn)
inactive: growth inhibition [1] -2.57% | growth inhibition [2] -3.54% | viability increase [3] -4.63% | viability [4] 87.6% | viability [5] 82.9% | inhibition [6] 0.54% | RAM network inhibition [7] 0.48%

O=C(Nc1ccc(Br)cc1F)c1ccc2c(c1)N(Cc1ccccc1)C(=O)CS2=O (stereo not drawn)
inactive: growth inhibition [1] -7.48% | growth inhibition [2] 1.12% | viability increase [3] -0.49% | viability [4] 81.1% | viability [5] 67.8% | inhibition [6] 2.64% | RAM network inhibition [7] 2.84%

CSc1ncccc1C(=O)OCC(=O)c1cc2ccccc2o1
inactive: growth inhibition [1] -12.5% | growth inhibition [2] -20.7% | viability increase [3] 0.25% | viability [4] 85% | viability [5] 93.7% | inhibition [6] 3.42% | RAM network inhibition [7] 4.75%

CCc1cc2c(NCC3CCCO3)ncnc2s1 (stereo not drawn)
inactive: growth inhibition [1] 2.17% | growth inhibition [2] 9.07% | viability increase [3] 0.8% | viability [4] 102% | viability [5] 95.6% | inhibition [6] 0.34% | RAM network inhibition [7] 4.46%

CCCCCCC1C(C#N)=C(N)OC2=C1C(=O)CCC2 (stereo not drawn)
inactive: growth inhibition [1] -12% | growth inhibition [2] -14.4% | viability increase [3] -2.64% | viability [4] 101% | viability [5] 92% | inhibition [6] 3.6% | RAM network inhibition [7] 4.66%

COc1ccc(-c2noc(Cc3cccs3)n2)cc1
inactive: growth inhibition [1] 0.04% | growth inhibition [2] 3.45% | viability increase [3] -2.47% | viability [4] 102% | viability [5] 93.3% | inhibition [6] 2.76% | RAM network inhibition [7] 4.89%

CC(=O)c1c(NCc2ccccc2)nc(=O)n(-c2ccccc2)c1C
inactive: growth inhibition [1] -4.12% | growth inhibition [2] 4.42% | viability increase [3] -1.28% | viability [4] 94.7% | viability [5] 97% | inhibition [6] 1.98% | RAM network inhibition [7] 4.07%

CNC(=O)C1CC(=O)N(c2ccc(C)cc2)C1 (stereo not drawn)
inactive: growth inhibition [1] -11.6% | growth inhibition [2] -11.4% | viability increase [3] 0.85% | viability [4] 98.5% | viability [5] 102% | inhibition [6] 0.395% | RAM network inhibition [7] 2.24%

O=S(=O)(c1cc(Cl)ccc1Cl)N1CCN(Cc2ccc3c(c2)OCO3)CC1
inactive: growth inhibition [1] -18.5% | growth inhibition [2] -8.86% | viability increase [3] 0.21% | viability [4] 94.8% | viability [5] 83.7% | inhibition [6] 0.37% | RAM network inhibition [7] 2.23%

CCn1c(SCC(=O)Nc2cccc(F)c2)nc2c(c1=O)SC(C)C2 (stereo not drawn)
inactive: growth inhibition [1] -11.8% | growth inhibition [2] -1.47% | viability increase [3] -0.53% | viability [4] 94.8% | viability [5] 86.8% | inhibition [6] 1.57% | RAM network inhibition [7] 4.64%

O=C(NCCc1csc(-c2cccnc2)n1)c1ccc(Br)o1
inactive: growth inhibition [1] 1.56% | growth inhibition [2] 10.1% | viability increase [3] -2.6% | viability [4] 107% | viability [5] 97.3% | inhibition [6] 0% | RAM network inhibition [7] 2.18%

COc1ccc(-n2ncc3c(N(C)C4CCCCC4)ncnc32)cc1
inactive: growth inhibition [1] -13.1% | growth inhibition [2] -9.66% | viability increase [3] -3.73% | viability [4] 85.5% | viability [5] 77.9% | inhibition [6] 1.76% | RAM network inhibition [7] 4.58%

Cc1cc(C)n2nc(SCC(=O)Nc3ccc(F)cc3)nc2n1
inactive: growth inhibition [1] -11.7% | growth inhibition [2] -10.9% | viability increase [3] -1.21% | viability [4] 111% | viability [5] 98.5% | inhibition [6] 2.25% | RAM network inhibition [7] -0.94%

O=C1CCCc2sccc2N1
inactive: growth inhibition [1] -6.83% | growth inhibition [2] -3.71% | viability increase [3] -1.57% | viability [4] 106% | viability [5] 96.9% | inhibition [6] 0.26% | RAM network inhibition [7] 2.15%

O=C(O)C1C2C=CC(C2)C1C(=O)NCc1ccc2c(c1)OCO2 (stereo not drawn)
inactive: growth inhibition [1] -3.23% | growth inhibition [2] -1.14% | viability increase [3] -1.9% | viability [4] 94.6% | viability [5] 90.6% | inhibition [6] 2.08% | RAM network inhibition [7] 2.65%

NC(=O)c1cc(Cl)cn(-c2ccccc2)c1=O
inactive: growth inhibition [1] -13% | growth inhibition [2] -5.85% | viability increase [3] -0.12% | viability [4] 99.7% | viability [5] 95% | inhibition [6] 1.81% | RAM network inhibition [7] 4.23%
